Hits are enriched below; roughly 2.8% of the tested compounds scored in any of these assays.
HTRA1 inh: HTRA1 serine protease inhibitors, primary screen, biochemical, fluorescence polarization, HTS | Q92743 | recombinant HTRA1, FP-rhodamine activity-based probe | inhibition, % at 5.96 µM | hit rate 0.5% among 340,000; in the data active = inhibition above about 36%;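 note: 0% = enzyme with DMSO and 100% = wells lacking enzyme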
PAFAH1B3 inh: PAFAH1B3 enzyme inhibitors, primary screen, biochemical, fluorescence polarization, human; hit rate 0.28% among 340,000; AID 492972, 2010; Platelet-activating factor acetylhydrolase IB subunit alpha1 (Homo sapiens), Q15102; recombinant PAFAH1B3, FP-rhodamine probe; inhibition, % at 3.39 µM;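 active = inhibition above the screen-wide average of all tested compounds plus 3 SD, cut at about 25% in these data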;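 note: 0% = enzyme with DMSO only and 100% = wells lacking PAFAH1B3 protein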
Target sequence (Q15102 whole entry, looked up): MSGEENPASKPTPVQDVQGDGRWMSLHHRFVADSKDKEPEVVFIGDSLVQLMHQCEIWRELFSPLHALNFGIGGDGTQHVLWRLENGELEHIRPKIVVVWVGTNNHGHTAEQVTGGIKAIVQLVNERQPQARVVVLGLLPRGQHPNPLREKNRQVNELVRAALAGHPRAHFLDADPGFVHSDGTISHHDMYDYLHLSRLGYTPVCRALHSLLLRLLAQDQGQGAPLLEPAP
pPAFAH FP inh: pPAFAH enzyme inhibitors, primary screen, biochemical, fluorescence polarization, human | recombinant pPAFAH, FP-rhodamine probe fluorescence polarization | inhibition, % at 3.39 µM | hit rate 1.5% among 330,000 | AID 463082, 2010;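 active = inhibition above the mean inhibition across the screen plus 3 SD, cut at about 25% in these data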;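 note: inhibitors block binding of the rhodamine activity-based probe so polarization drops; 0% = enzyme with DMSO and 100% = wells lacking pPAFAH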
Target sequence (Q13093 whole entry, looked up): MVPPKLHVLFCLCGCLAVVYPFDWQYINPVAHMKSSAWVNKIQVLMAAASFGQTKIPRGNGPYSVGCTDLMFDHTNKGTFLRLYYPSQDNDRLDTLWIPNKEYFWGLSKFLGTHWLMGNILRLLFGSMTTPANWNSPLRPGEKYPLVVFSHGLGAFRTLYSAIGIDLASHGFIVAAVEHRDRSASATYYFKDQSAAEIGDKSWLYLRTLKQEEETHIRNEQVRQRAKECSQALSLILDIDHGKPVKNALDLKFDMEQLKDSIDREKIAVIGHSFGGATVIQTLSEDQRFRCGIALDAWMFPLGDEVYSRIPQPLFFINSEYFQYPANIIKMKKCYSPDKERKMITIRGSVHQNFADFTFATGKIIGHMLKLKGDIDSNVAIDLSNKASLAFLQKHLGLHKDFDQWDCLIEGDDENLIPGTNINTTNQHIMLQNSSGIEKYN
PAFAH2 inh: PAFAH2 enzyme inhibitors, primary screen, biochemical, fluorescence polarization, human. Platelet-activating factor acetylhydrolase 2, cytoplasmic (Homo sapiens), Q99487. recombinant PAFAH2, FP-rhodamine activity probe. hit rate 0.99% among 340,000. inhibition, % at 3.39 µM. AID 492956, 2010;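 active = inhibition above the mean over all tested compounds plus 3 SD, cut at about 30% in these data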;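 note: inhibitors block probe labeling of enzyme so polarization drops; 0% = enzyme with DMSO and 100% = wells lacking PAFAH2 protein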
ABHD4 inh: ABHD4 inhibitors, primary screen, biochemical, fluorescence polarization, mouse | purified mABHD4, FP-Rh probe fluorescence polarization | inhibition, % at 8.92 µM | (Lyso)-N-acylphosphatidylethanolamine lipase (Mus musculus), Q8VD66 | hit rate 0.54% among 370,000;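 active = inhibition exceeding the mean over every tested compound plus 3 SD, cut at about 30% in these data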;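 note: 0% = plate median of compound wells and 100% = S159A mutant with DMSO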
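Doses – 8.92 µM, single dose · Material – wild-type mouse ABHD4 protein · Replication – single well per compound (singlicate) · Measure – percent inhibition of probe binding, normalized to plate controls · Schedule – 45 min compound pre-incubation plus 60 min probe step, 25 °C · Detection – fluorescence polarization with parallel and perpendicular emission, 525/598 nm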
PAFAH1B2 FP inh: PAFAH1B2 enzyme inhibitors, primary screen, biochemical, fluorescence polarization, human; Platelet-activating factor acetylhydrolase IB subunit alpha2 (Homo sapiens), P68402; recombinant PAFAH1B2, FP-rhodamine activity probe; inhibition, % at 3.39 µM; hit rate 1.2% among 340,000;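 active = inhibition above the mean of all tested compounds plus 3 SD, cut at about 24% in these data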;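 note: 0% = enzyme with DMSO and 100% = wells lacking PAFAH1B2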
pPAFAH confirm: pPAFAH (PLA2G7) enzyme inhibitors, confirmation, biochemical, fluorescence polarization, human; hit rate 72% among 2,300; inhibition, % at 3.39 µM; shares compounds with pPAFAH FP inh; recombinant pPAFAH, FP-Rh probe fluorescence polarization;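 active = mean inhibition of the triplicate above the hit cutoff set for the earlier primary screen, cut at about 25% in these data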;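 note: 0% = enzyme with DMSO and 100% = wells lacking pPAFAH enzyme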
The depositor's hits bear a star; / = no result shown.

SMILES	HTRA1 inh	PAFAH1B3 inh	pPAFAH FP inh	PAFAH2 inh	ABHD4 inh	PAFAH1B2 FP inh	pPAFAH confirm
Cc1ccc(C(=O)C2CCN(CC(=O)NCc3cccs3)CC2)cc1	/	/	/	/	5	/	/
Cc1ccc(-c2nn(-c3ccccc3)cc2C2CC(c3cccs3)=NN2C(=O)CCCC(=O)O)cc1 (configuration not stated)	-10	5	40*	1	6	8	5
CCNc1ccc(C(=O)N/N=C/c2c(C)nn(-c3ccccc3)c2N2CCCC2)cc1[N+](=O)[O-]	3	6	3	-2	7	3	/
Cc1cc(C(=O)N/N=C2\CC(=O)c3ccccc32)c(C)n1-c1ccc(F)cc1	30	14	42*	1	25	2	32*
C/C(=N\NC(=O)c1cc2ccccc2cc1O)c1cccs1	27	16	52*	9	14	6	4
C[C@H]1[C@H](NC(=O)c2ccc(C(F)(F)F)cc2)CC[C@@]23CCCN2C(=O)CCC[C@@H]13	/	/	/	/	-3	/	/
Clc1ccc(C2Nc3cccc4cccc(c34)N2)cc1Cl	21	17	6	12	14	8	/
O=C(/C(=N/O)c1ccccc1)c1ccccc1	-3	6	/	1	-8	5	/
CN(CC(=O)Nc1ccc(N2CCOCC2)cc1)CC(=O)Nc1ccc(N2CCOCC2)cc1	4	0	42*	4	-15	4	35*
CCC(C)c1ccccc1NC(=O)COC(=O)c1ccc2[nH]c3c(c2c1)CCCC3 (configuration not stated)	-42	8	38*	71*	-15	6	29*
Nc1ncn(CC(=O)c2ccccc2)n1	2	5	0	0	1	3	/
COCCSc1ncccc1-c1nc2ccccc2[nH]1	/	/	/	/	4	/	/
COc1ccc(S(=O)(=O)Nc2ccc(F)cc2)cc1N(C)S(=O)(=O)c1ccc(Cl)cc1	-46	3	38*	6	-6	-2	35*
O=C(c1coc(=O)c(Br)c1)N1CCCc2ccccc21	14	7	43*	27	16	7	6
CSc1ccc(-c2cnc(N3CCC(C(N)=O)CC3)s2)cc1	/	/	/	/	-2	/	/
Cc1oc(-c2ccc(F)cc2)cc1-c1nn2c(-c3ccoc3C)nnc2s1	10	6	35*	16	14	0	17
O=C(c1ccc(Cl)c(S(=O)(=O)N2CCc3ccccc32)c1)N1CCN(c2ccccc2O)CC1	-24	-1	37*	5	3	5	20
CC(C)(C)c1cc(NCCCn2ccnc2)n2ncc(-c3ccc(Cl)cc3)c2n1	7	5	39*	4	12	0	19
Cc1[nH]n(C(N)=S)c(=O)c1N=Nc1ccc([N+](=O)[O-])cc1Cl	10	6	/	27	12	0	/
CN1CCN(C(=O)c2cc3sc4ccccc4c3s2)CC1	/	/	52*	/	-10	/	7
Cc1cccc(N=C2NC(=O)/C(=C/C=C/c3ccco3)S2)c1	11	27*	50*	32*	-1	10	25*
CCCC[C@H](C(=O)N(C)c1ccccc1)[C@@H](O)c1ccc(C(C)=O)cc1	/	/	/	/	4	/	/
CC(=O)Oc1cc2cccc(OC(C)=O)c(=O)c2c(OC(C)=O)c1OC(C)=O	70*	46*	91*	88*	/	45*	34*
O=C(COC(=O)CNC(=O)c1ccccc1)Nc1ccc(F)c([N+](=O)[O-])c1	-2	6	37*	1	3	-1	5
COc1ccc(-n2ncc3c(=O)n(CC(=O)NC(C)C)cnc32)cc1	5	-1	36*	4	5	5	2
SMILES	HTRA1 inh	PAFAH1B3 inh	pPAFAH FP inh	PAFAH2 inh	ABHD4 inh	PAFAH1B2 FP inh	pPAFAH confirm
O=C1CC(=O)Nc2cc(S(=O)(=O)NCc3cccs3)ccc2N1	1	0	65*	1	1	1	2
C[C@H]1CCCN1c1ccc2c(c1)O[C@H]1CCN(C1)S2(=O)=O	/	/	/	/	17	/	/
S=C(Nc1ccc(Cl)c(Cl)c1)NC1CCCCC1	-18	1	0	-15	/	1	/
O=[N+]([O-])c1cc(Br)cc(C=Nc2ccc3c(c2)OCO3)c1O	3	7	41*	18	26	6	52*
O=S(=O)(Nc1ccc(N=Nc2ccccc2)cc1)c1ccccc1	-6	10	67*	10	-33	4	70*
CCc1ccc(CCNC(=O)OC2CCC23CCC(c2ccccc2)CC3)cc1 (configuration not stated)	/	/	/	/	-6	/	/
CCNc1ccc(Br)cc(C(=O)/C=C/c2c(Cl)cccc2Cl)c1=O	58*	6	44*	36*	/	1	28*
N#Cc1c(-c2cccc(Br)c2)cc(-c2ccco2)[nH]c1=O	15	7	45*	23	11	5	32*
Cc1nn(-c2ccc(Br)cc2)c(=O)c2ccccc12	-2	5	51*	3	7	1	3
Cc1ccc(NS(=O)(=O)c2cccc(C(=O)N/N=C/c3c(C)nn(-c4ccccc4)c3N3CCCC3)c2)c(C)c1	-17	8	58*	-1	10	-8	35*
Oc1ccc(/C=C/c2ccccc2F)c2cccnc12	/	/	/	/	22	/	/
CN(C)C(=O)C[C@H]1CC[C@H]2[C@H](COc3ccc(NC(=O)C4CC4)cc3C(=O)N2C)O1	/	/	/	/	2	/	/
COC(=O)C[C@@H]1CC[C@@H]2[C@@H](COc3ccc(NC(=O)Nc4cccc(Cl)c4)cc3C(=O)N2C)O1	/	/	/	/	4	/	/
C=CCn1c(SCC(=O)c2ccc(O)c(O)c2)nnc1-c1cccnc1	16	7	50*	24	18	4	19
COc1cccc(C(=O)Nc2ccc(C(=O)NCC3COc4ccccc4O3)cc2)c1 (configuration not stated)	/	/	/	/	2	/	/
CCOC(=O)N1CCN(C(=O)CCN2C(=O)COc3ccc(C)cc32)CC1	-2	-2	78*	-1	-7	0	-5
CS(=O)(=O)c1ccc(Cl)c(NC(=O)COC(=O)c2ccc(-n3cnnn3)cc2)c1	2	5	-4	24	-2	0	/

Compound activity deposited in PubChem BioAssay by The Scripps Research Institute Molecular Screening Center.
